Screens: PubChem BioAssay, several laboratories
Arr AP2 block: inhibitors of human beta-arrestin and AP2 interaction | AID 504490 | FITC-arrestin peptide / GST-AP2 beads, flow cytometry; AP2 beta2 appendage carries R879A mutation | inhibition, % at 10 µM | 340,000 compounds, 0.31% hits;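 active = inhibition above a set limit, near 3 SD of compounds lacking own fluorescence, cut at about 54% in these data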;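 note: plate controls were DMSO wells for no effect and 5 µM unlabelled arrestin peptide for full effect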
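System: GST-tagged AP2 beta2-adaptin appendage (R879A) on 4 µm glutathione beads / Reagent: FITC-arrestin peptide, 50 nM / Detection: HyperCyt-sampled flow cytometry, FL1 channel, ex 488/em 535 nm / Timing: 12 min plus 1 h, RT / Buffer or medium: PBS plus Tween 20 (0.05%) and BSA (0.1%)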
PfHsp90 set2: reduces growth (ATP signal) of yeast expressing P. falciparum Hsp90; S. cerevisiae expressing PfHsp90, BacTiter-Glo ATP, 48 h; yeast lacking PDR1 and PDR3 efflux regulators; inhibition, % at 9.4 µM; 310,000 compounds, 0.32% hits;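 active = every replicate shows inhibition above about 80%, whatever the replicate mean, limit read from the data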;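 note: 0% = DMSO neutral controls and 100% = 20 µM radicicol positive controls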
PAX8 reporter: PAX8 transcriptional activity inhibition; AID 652154; RMG-I TPO-luciferase reporter, SteadyGlo, 24 h; inhibition, % at 12.6 µM; 360,000 compounds, 1.2% hits;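 active = mean replicate inhibition at least 60% with every replicate also reaching 60%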;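 note: luciferase light reporting Pax8 driven TPO promoter activity; plate controls were median of neutral control wells for no effect and mitoxantrone controls for full effect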
Env fusion inh: HIV envelope-mediated fusion inhibition; HeLa-JRFL Env/CEM21 cell fusion, luciferase; inhibition, % at 12.3 µM; 360,000 compounds, 1.1% hits; AID 651610;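 active = mean replicate inhibition score of at least 50 and every replicate individually at or above 50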;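 note: 0% = plate neutral controls and 100% = maraviroc near 300 nM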
Rtt109 HAT inh: C. albicans Rtt109 histone acetyltransferase inhibition | Q5AAJ8 | purified Rtt109/Vps75, ThioGlo CoA-SH fluorescence, 4 h | inhibition, % at 34.9 µM | 330,000 compounds, 0.16% hits;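 active = inhibition of at least 50% in every replicate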
Target sequence (Q5AAJ8 whole entry, looked up): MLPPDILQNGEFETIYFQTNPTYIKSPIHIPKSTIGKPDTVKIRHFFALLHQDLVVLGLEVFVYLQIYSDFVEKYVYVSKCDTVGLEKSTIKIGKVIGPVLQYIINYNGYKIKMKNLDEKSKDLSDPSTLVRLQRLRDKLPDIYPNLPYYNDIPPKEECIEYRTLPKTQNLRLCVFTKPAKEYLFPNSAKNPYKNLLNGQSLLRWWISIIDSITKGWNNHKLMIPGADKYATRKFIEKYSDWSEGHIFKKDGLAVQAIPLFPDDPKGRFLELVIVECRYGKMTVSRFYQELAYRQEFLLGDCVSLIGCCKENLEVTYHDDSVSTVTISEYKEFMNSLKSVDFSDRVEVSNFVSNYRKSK
Glyco luc inh: N-linked glycosylation inhibition. D54 ERlucT glycosylation luciferase reporter, 24 h; percent of 100 nM tunicamycin response. reporter increase, % at 12.5 µM. 360,000 compounds, 0.23% hits. AID 588692;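 active = mean luciferase reporter signal, scaled so untreated is 0 and the glycosylation-blocking control 100, at or above a set limit in every replicate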;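 note: luciferase carries N-glycosylation sites so blocking glycosylation raises the light; 0% = median of neutral control wells and 100% = median of 100 nM tunicamycin wells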
Arr AP2 CP1: human beta-arrestin and AP2 interaction inhibition, cherry pick. shares compounds with Arr AP2 block. GST-AP2 beads, FITC arrestin peptide binding, flow cytometry; GST-fused beta2-adaptin appendage, R879A mutant. inhibition, % at 10 µM. 1,300 compounds, 2% hits. AID 504908;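 active = inhibition above a set limit, roughly 3 SD of non-fluorescent compound noise, cut at about 38% in these data; inactive = inhibition at or below that limit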;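 note: loss of bead fluorescence from 50 nM FITC arrestin peptide bound to appendage; 0% = negative control wells and 100% = excess unlabelled arrestin peptide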
GST GSH counter: counter-screen for beta-arrestin AP2 inhibitors: GST-GSH bead binding. GST-fluorescein binding to GSH beads, fluorescence. inhibition, % at 10 µM. 1,300 compounds, 2% hits. shares compounds with Arr AP2 block. AID 588338;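 active = inhibition above 50%, about 3 SD of the inhibition seen with non-fluorescent compounds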;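 note: fluorescein maleimide labelled GST captured on 4 micron glutathione beads; higher means more loss of bead fluorescence from quenching or blocked binding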
An asterisk follows results filed as active; ? = inconclusive; / = no result given; [ ] = another dose, or the depositor's remark. A selection: hits, their analogues and other compounds. The true share with any hit is near 2.3%.

SMILES | Arr AP2 block | PfHsp90 set2 | PAX8 reporter | Env fusion inh | Rtt109 HAT inh | Glyco luc inh | Arr AP2 CP1 | GST GSH counter
O=S1(=O)N=C(N(CCO)/N=C/c2ccccc2)c2ccccc21 | 60* | -29 | 0 | -59 | -14 | 2 | 2 | 28
CCn1c(=O)n(CC)c2cc(N3CCCC3)c(NC(=O)c3cccc(Cl)c3)cc21 | 4 | 8 | 4 | 7 | -2 | 7 | -7 | 0
O=C(CCN1CCCCC1)NCC[C@H]1CC[C@@H](NC(=O)C2CCCCC2)[C@H](CO)O1 | / | / | -27 | -7[16.7 µM] | / | / | / | /
O=C(Nc1ccc(S(=O)(=O)Nc2ccc(F)cc2)cc1)c1ccc(CN2CCOCC2)cc1 | 22 | / | 26 | 12 | 2 | -4 | / | /
CCCNC(=O)[C@@H]1c2ccccc2C(=O)N(CC23CC4CC(CC(C4)C2)C3)[C@H]1c1ccc(CO)cc1 | / | / | -3 | 28[16.7 µM] | / | / | / | /
COc1ccc(Cl)cc1NC(=O)NCCN1CCNC1=O | 60* | 2 | -25 | 1 | / | 4 | 8 | -2
CCCCNC(=O)N1c2ccccc2CC1C (stereo not drawn) | 57* | -11 | -28 | -5 | 3 | 0 | 13 | -9
CC(OC(=O)c1ccncc1)C(=O)Nc1cccc(Cl)c1 (stereo not drawn) | 81* | -23 | / | / | 9 | -1 | 6 | -5
Cc1ccc2cc(CN(CC3CCCO3)C(=O)NC3CCCCC3)c(=O)[nH]c2c1C (stereo not drawn) | 12 | -50 | / | -98 | -13 | -1 | -2 | -4
Cc1cccc(S(=O)(=O)N2C[C@@H](O)COC[C@@H]3O[C@H](CC(=O)NCc4ccc5c(c4)OCO5)CC[C@H]32)c1 | / | / | 5 | / | / | / | / | /
CC(=O)N(C)C[C@@H]1Oc2cc(-c3ccc(C#N)cc3)ccc2S(=O)(=O)N([C@@H](C)CO)C[C@H]1C | / | / | / | -4[16.7 µM] | / | / | / | /
O=C(Nc1cc([N+](=O)[O-])ccc1Cl)c1ccc2c(c1)OCO2 | 89* | -11 | -5 | 0 | -10 | -2 | -10 | 3
O=c1c2c3c(sc2nc2n1CCCCC2)CCC3 | 104* | -33 | / | / | -5 | -1 | -3 | -5
Cc1cccc(C)c1NC(=O)c1nc(S(=O)(=O)Cc2ccccc2)ncc1Cl | -6 | -27 | 28 | -86 | ? | -18 | / | /
O=C(Cc1ccccc1)N1C[C@H]2[C@@H](c3ccccc31)[C@H](CO)N2C(=O)C1CCCC1 | / | / | 7 | / | / | / | / | /
C[C@@H]1CN([C@@H](C)CO)S(=O)(=O)c2ccc(C#Cc3cccc(F)c3)cc2O[C@H]1CN(C)C(=O)NC1CCCCC1 | / | / | 26 | -21[16.7 µM] | / | / | / | /
Cc1noc(C)c1S(=O)(=O)N(C)C[C@@H]1OCCCC[C@@H](C)Oc2ccc(NC(=O)NC(C)C)cc2C(=O)N([C@H](C)CO)C[C@H]1C | / | / | -19 | -41[16.7 µM] | / | / | / | /
CC(C)Cn1c(N)c(C(=O)COC(=O)c2ccc(O)cc2O)c(=O)n(C)c1=O | -6 | -11 | / | -3 | -1 | -2 | 5 | -6
Cc1ccc(OCCSc2nc3ccccc3n2CC(=O)O)cc1C | 54* | 2 | 14 | -1 | 1 | -1 | -1 | -3
Cc1cc(NC(=O)c2ccccc2)n(-c2nc3ccccc3[nH]2)n1 | 17 | -1 | -25 | -3 | -6 | 4 | -3 | -1
O=C(c1ccc2ncsc2c1)N1CCN(c2ccc(O)cc2)CC1 | 65* | 2 | / | / | 7 | -2 | -9 | -12
CCOC(=O)C1=C(COC(=O)COc2ccc(Br)cc2)NC(=O)NC1C (stereo not drawn) | -4 | 22 | -12 | 1 | 23 | 2 | -5 | -7
